Results: ChEMBL document CHEMBL2311390, “Synthesis and preliminary evaluation of pharmacological properties of some piperazine derivatives of xanthone” (Bioorg Med Chem, 2013)

Tests used:
Rattus norvegicus [1] = assay: Hypotensive activity in normotensive Wistar rat assessed as reduction of diastolic blood pressure at 0.16 mg/kg, iv after 60 mins; format: functional, Artery
How it was run: (§1)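 Male normotensive Wistar rats were anaesthetised with thiopental 75 mg/kg ip. The right carotid artery was cannulated with heparinised saline for pressure recording. After 5 min of stabilisation, compound was injected into the tail vein at 1 mL/kg. Systolic and diastolic pressure were followed up to 60 min. Data are means ± SEM of 5–6 rats, analysed by one-way ANOVA.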

Rattus norvegicus [2] = assay: Hypotensive activity in normotensive Wistar rat assessed as reduction of diastolic blood pressure at 0.625 mg/kg, iv after 30 mins; format: functional, Artery; how it was run: as §1
Rattus norvegicus [3] = assay: Hypotensive activity in normotensive Wistar rat assessed as reduction of diastolic blood pressure at 0.16 mg/kg, iv after 20 mins; format: functional, Artery; how it was run: as §1
Rattus norvegicus [4] = assay: Hypotensive activity in normotensive Wistar rat assessed as reduction of systolic blood pressure at 0.625 mg/kg, iv after 30 mins; format: functional, Artery
How it was run: (§2)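 Male normotensive Wistar rats (170–350 g) anaesthetised with thiopental 75 mg/kg ip; right carotid artery cannulated with heparinised saline-filled polyethylene tubing for pressure recording. After a 5 min stabilisation, compound given into the caudal vein at 1 mL/kg. Systolic pressure is recorded at 0, 5, 10, 20, 30 and 60 min, and the data are reported as mean ± SEM of five to six animals, with one-way ANOVA.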

Rattus norvegicus [5] = assay: Hypotensive activity in normotensive Wistar rat assessed as reduction of systolic blood pressure at 0.16 mg/kg, iv after 60 mins; format: functional, Artery; how it was run: as §2
Rattus norvegicus [6] = assay: Hypotensive activity in normotensive Wistar rat assessed as reduction of diastolic blood pressure at 0.31 mg/kg, iv after 60 mins; format: functional, Artery; how it was run: as §1
Rattus norvegicus [7] = assay: Hypotensive activity in normotensive Wistar rat assessed as reduction of diastolic blood pressure at 0.31 mg/kg, iv after 30 mins; format: functional, Artery; how it was run: as §1
Rattus norvegicus [8] = assay: Hypotensive activity in normotensive Wistar rat assessed as reduction of systolic blood pressure at 0.16 mg/kg, iv after 10 mins; format: functional, Artery; how it was run: as §1
Rattus norvegicus [9] = assay: Hypotensive activity in normotensive Wistar rat assessed as reduction of systolic blood pressure at 0.16 mg/kg, iv after 30 mins; format: functional, Artery; how it was run: as §2
Rattus norvegicus [10] = assay: Hypotensive activity in normotensive Wistar rat assessed as reduction of systolic blood pressure at 1.25 mg/kg, iv after 5 mins; format: functional, Artery; how it was run: as §2
Rattus norvegicus [11] = assay: Cardiotoxicity in Wistar rat assessed as QRS interval at 10 mg/kg, iv after 5 mins by ECG analysis; format: toxicity, organism-based; set-up: dose 10 mg/kg, route intravenous; settings: in vivo
How it was run: (§3)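 Male normotensive Wistar rats, 170–350 g, six per group. Compound given iv at a constant volume of 1 mL/kg. ECG was recorded just before dosing and at 1, 5 and 15 min after. PQ, QRS and QT intervals and heart rate were read from the trace. Groups were compared by one-way ANOVA.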

Rattus norvegicus [12] = assay: Cardiotoxicity in Wistar rat assessed as QRS interval at 10 mg/kg, iv after 15 mins by ECG analysis; format: toxicity, organism-based; set-up: dose 10 mg/kg, route intravenous; settings: in vivo, 0.25 h; how it was run: as §3
Rattus norvegicus [13] = assay: Cardiotoxicity in Wistar rat assessed as PQ interval at 10 mg/kg, iv after 15 mins by ECG analysis; format: toxicity, organism-based; set-up: dose 10 mg/kg, route intravenous; settings: in vivo, 0.25 h; how it was run: as §3
Rattus norvegicus [14] = assay: Cardiotoxicity in Wistar rat assessed as PQ interval at 10 mg/kg, iv after 10 mins by ECG analysis; format: toxicity, organism-based; set-up: dose 10 mg/kg, route intravenous; settings: in vivo
Rattus norvegicus [15] = assay: Cardiotoxicity in Wistar rat assessed as QRS interval at 5 mg/kg, iv after 15 mins by ECG analysis; format: toxicity, organism-based; set-up: dose 5 mg/kg, route intravenous; settings: in vivo, 0.25 h; how it was run: as §3
Rattus norvegicus [16] = assay: Cardiotoxicity in Wistar rat assessed as QRS interval at 5 mg/kg, iv after 10 mins by ECG analysis; format: toxicity, organism-based; set-up: dose 5 mg/kg, route intravenous; settings: in vivo
Rattus norvegicus [17] = assay: Cardiotoxicity in Wistar rat assessed as QT interval at 5 mg/kg, iv after 15 mins by ECG analysis; format: toxicity, organism-based; set-up: dose 5 mg/kg, route intravenous; settings: in vivo, 0.25 h; how it was run: as §3

COc1ccccc1N1CCN(CCCOc2cccc3c(=O)c4ccccc4oc23)CC1.Cl
Activity (Rattus norvegicus [1]): 95.2 mmHg | Activity (Rattus norvegicus [2]): 111.7 mmHg | Activity (Rattus norvegicus [3]): 101 mmHg | Activity (Rattus norvegicus [4]): 129.5 mmHg | Activity (Rattus norvegicus [5]): 108.2 mmHg | Activity (Rattus norvegicus [6]): 97.2 mmHg | Activity (Rattus norvegicus [7]): 103.3 mmHg | Activity (Rattus norvegicus [8]): 114 mmHg | Activity (Rattus norvegicus [9]): 111.4 mmHg

COc1ccccc1N1CCN(CC(COc2cccc3c(=O)c4ccccc4oc23)OC(C)=O)CC1.Cl (racemic)
Activity (Rattus norvegicus [2]): 93.2 mmHg | Activity (Rattus norvegicus [4]): 120.6 mmHg | Activity (Rattus norvegicus [10]): 119 mmHg

COc1ccccc1N1CCN(CC(O)COc2cccc3c(=O)c4ccccc4oc23)CC1.Cl (racemic)
Activity (Rattus norvegicus [1]): 101.5 mmHg | Activity (Rattus norvegicus [3]): 103.8 mmHg | Activity (Rattus norvegicus [5]): 115.2 mmHg | Activity (Rattus norvegicus [6]): 98.4 mmHg | Activity (Rattus norvegicus [7]): 100.6 mmHg | Activity (Rattus norvegicus [8]): 124.8 mmHg | Activity (Rattus norvegicus [9]): 115.7 mmHg

Cl.Cl.Cl.O=c1c2ccc(Cl)cc2oc2c(OCC(O)CN3CCN(CCOc4ccccc4)CC3)cccc12 (racemic)
Activity (Rattus norvegicus [11]): 18.8 ms | Activity (Rattus norvegicus [12]): 20.4 ms | Activity (Rattus norvegicus [13]): 32.81 ms | Activity (Rattus norvegicus [10]): 117.2 mmHg | Activity (Rattus norvegicus [14]): 33.6 ms

Cl.Cl.Cl.O=c1c2ccc(Cl)cc2oc2c(OCC(O)CN3CCN(C/C=C/c4ccccc4)CC3)cccc12 (racemic)
Activity (Rattus norvegicus [15]): 20.3 ms | Activity (Rattus norvegicus [16]): 20.2 ms | Activity (Rattus norvegicus [17]): 74.6 ms

Cl.Cl.Cl.O=c1c2ccc(Cl)cc2oc2c(OCC(O)CN3CCN(Cc4ccccc4)CC3)cccc12 (racemic)
Activity (Rattus norvegicus [11]): 19.2 ms | Activity (Rattus norvegicus [12]): 20.1 ms | Activity (Rattus norvegicus [13]): 40.9 ms | Activity (Rattus norvegicus [14]): 41.1 ms

Cl.Cl.O=c1c2ccccc2oc2c(OCC(O)CN3CCN(C/C=C/c4ccccc4)CC3)cccc12 (racemic)
Activity (Rattus norvegicus [15]): 24 ms | Activity (Rattus norvegicus [16]): 23.5 ms | Activity (Rattus norvegicus [17]): 77.6 ms
